PGC1a acetyl inh – inhibitors of PGC1a acetylation signal, primary screen, cell-based, U2OS, AlphaScreen, inhibitor mode. AlphaScreen anti-acetyl-lysine; with virally co-expressed GCN5 acetyltransferase. inhibition, % at 15.6 µM. 0.17% of 350,000 active. AID 651687, 2012;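 active = every replicate shows inhibition of at least 40%; inconclusive = mean inhibition at least 40% but some replicate below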;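 note: 0% = neutral control wells and 100% = positive control wells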
DENV2 CPE rescue – inhibitors of DENV2 cytopathic effect, primary screen, cell-based, plate reader, single concentration; DENV2-infected cells, cytopathic effect rescue; CPE inhibition, % at 9.99 µM; 1.7% of 350,000 active; in the data active = CPE inhibition above about 20%, passing the limit was not always enough; inconclusive = no clear call, values can overlap the other calls; tested in BHK-21 cells;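 note: 0% = median of neutral control wells and 100% = median of positive control wells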
C2C12 statin – suppressors of statin myotoxicity in C2C12 myotubes, primary screen, cell-based, single point, plate reader; C2C12 myotubes + simvastatin, ATP luminescence, 48 h; scaled: DMSO 0, geranylgeraniol control 100; AID 602340, 2012; rescue of ATP level, % at 7.49 µM; 0.78% of 330,000 active;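 active = mean ATP rescue above about 67%, or every replicate alone reaching that limit, limit read from the data, passing the limit was not always enough; inconclusive = no clear call, values can overlap the other calls; inactive = mean under the limit and some replicate under it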;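 note: myotubes were challenged with 10 µM simvastatin during compound exposure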
S100A4 inh HTS – inhibitors of S100A4-myosin IIA peptide binding, primary screen, biochemical, fluorescence polarization, TAMRA-MyoIIA peptide | 0.14% of 360,000 active | inhibition, % at 10.7 µM | Protein S100-A4 (Homo sapiens), P26447;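 active = mean inhibition of at least 70% across replicates, with every replicate also reaching that level; inconclusive = mean inhibition reaches 70% but some replicates fall short; inactive = mean inhibition below 70%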
Target sequence (P26447 whole entry, looked up): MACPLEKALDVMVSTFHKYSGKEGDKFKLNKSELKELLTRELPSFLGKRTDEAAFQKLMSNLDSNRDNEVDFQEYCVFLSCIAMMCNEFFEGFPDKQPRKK
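Test system – S100A4 monomer (human) · Compound – single-point compound testing · Schedule – 5 min incubation before reading · Probe or stimulus – TAMRA-labelled myosin IIA heavy-chain peptide probe, 5 nM · Benchmarks – neutral control DMSO, positive control TFP · Medium – Calcium-containing HEPES buffer, pH 7.2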
SIRT5 inh – SIRT5 desuccinylase inhibitors, primary screen, biochemical, fluorescence imaging, single point, set 5. NAD-dependent protein deacylase sirtuin-5, mitochondrial (Homo sapiens), Q9NXA8. 1.1% of 330,000 active. inhibition, % at 15 µM. Purified SirT5, succinyl-peptide AMC, trypsin-coupled fluorescence; in the data active = inhibition above about 15%; inconclusive = no clear call, values can overlap the other calls
Target sequence (Q9NXA8 whole entry, looked up): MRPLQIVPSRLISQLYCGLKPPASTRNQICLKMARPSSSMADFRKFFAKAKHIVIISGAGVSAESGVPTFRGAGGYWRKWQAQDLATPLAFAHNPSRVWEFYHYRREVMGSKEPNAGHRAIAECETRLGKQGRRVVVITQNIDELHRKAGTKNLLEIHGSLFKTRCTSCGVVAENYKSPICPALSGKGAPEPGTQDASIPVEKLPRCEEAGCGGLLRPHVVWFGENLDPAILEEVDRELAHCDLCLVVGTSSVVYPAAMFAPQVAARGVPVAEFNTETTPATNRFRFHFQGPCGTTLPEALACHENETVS
Starred values were filed as active, the others as inactive. Compounds with a hit are over-represented: about 2.9% of the library has one in this group of screens.

For COC(=O)[C@@H]1N[C@@H]2c3ccc(C4=CCCCC4)c(=O)n3C[C@@H]2[C@H]1CO the results were DENV2 CPE rescue -0.6, C2C12 statin -15.5, S100A4 inh HTS 3.4 and SIRT5 inh -2.9.
Screening Cc1ccc(S(=O)(=O)N(C)C[C@H]2OCCCC[C@@H](C)Oc3ccc(NS(=O)(=O)c4c(C)noc4C)cc3C(=O)N([C@@H](C)CO)C[C@@H]2C)cc1 returned PGC1a acetyl inh -14.6, DENV2 CPE rescue 29.5*, S100A4 inh HTS -21.7 and SIRT5 inh 16.8*.
O=[N+]([O-])c1cc(Cl)c(O)c2ncccc12 was read as PGC1a acetyl inh 0.1, DENV2 CPE rescue -2.7, S100A4 inh HTS 11.2 and SIRT5 inh 7.8.
For COc1ccc(S(=O)(=O)N2CCN(Cc3ccc(Cl)cc3)CC2)cc1 the results were C2C12 statin 4.1.
Screening Cc1cc(N/N=C/c2ccc(O)cc2)c2cccc(C)c2n1 returned DENV2 CPE rescue -25.6, C2C12 statin 1.3, S100A4 inh HTS -1.7 and SIRT5 inh 21.0*.
`COc1cc2nc3n(c(=O)c2cc1OC)-c1cc2ccccc2cc1C(=O)NC3Cc1ccccc1` (centres undefined) gave PGC1a acetyl inh 0.0, DENV2 CPE rescue -5.6, C2C12 statin 18.9, S100A4 inh HTS -1.1 and SIRT5 inh -3.3.
Screening O=C(Nc1ccccc1N1CCOCC1)C1(c2ccc(Cl)cc2)CCC1 returned PGC1a acetyl inh 40.7*, DENV2 CPE rescue -1.0, S100A4 inh HTS -4.9 and SIRT5 inh -1.3.
For O=C(Nc1ccc(CN2CCOCC2)cc1)c1cc(Br)ccc1Cl the results were DENV2 CPE rescue 0.9, C2C12 statin 9.8, S100A4 inh HTS -5.2 and SIRT5 inh -2.0.
CCc1cnc(N2[C@@H](C#N)[C@@H](c3ccc(-c4cccc(F)c4)cc3)[C@@H]2CO)s1 was read as PGC1a acetyl inh -21.6, DENV2 CPE rescue inconclusive, C2C12 statin -32.8, S100A4 inh HTS -14.8 and SIRT5 inh -0.7.
`Cc1ccc(S(=O)(=O)Nc2ccc3c(c2)C(=O)N([C@@H](C)CO)C[C@H](C)[C@@H](CN(C)S(C)(=O)=O)OCCCC[C@H](C)O3)cc1` gave PGC1a acetyl inh 6.5, DENV2 CPE rescue 29.3*, S100A4 inh HTS -5.0 and SIRT5 inh 0.6.
Cc1ccc(S(=O)(=O)N(C)C[C@H]2Oc3ccc(NC(=O)Cc4cn(C)c5ccccc45)cc3CC(=O)N([C@H](C)CO)C[C@@H]2C)cc1 was read as PGC1a acetyl inh -17.2, DENV2 CPE rescue 18.9, C2C12 statin 51.4, S100A4 inh HTS 7.1 and SIRT5 inh 5.1.
For COc1ccc(C#Cc2ccc([C@H]3[C@@H](CO)N4C(=O)CN(C(C)=O)C[C@H]34)cc2)cc1 the results were PGC1a acetyl inh 0.3, DENV2 CPE rescue -3.1, S100A4 inh HTS -16.7 and SIRT5 inh 26.3*.
For COc1ccc2c3c(n(C)c2c1)[C@@H](CO)N(Cc1ccccc1F)CC31CN(C(=O)C2CCOCC2)C1 the results were PGC1a acetyl inh 4.3, DENV2 CPE rescue -3.6, S100A4 inh HTS 5.0 and SIRT5 inh -5.8.
C[C@@H]1CN([C@H](C)CO)C(=O)c2cccc(NC(=O)Nc3ccc(F)cc3)c2O[C@@H]1CN(C)CC1CC1 was read as DENV2 CPE rescue -7.3, C2C12 statin -0.4, S100A4 inh HTS 7.6 and SIRT5 inh -3.1.
For O=C(C[C@@H]1CC[C@@H]2[C@H](COC[C@@H](O)CN2C(=O)Nc2cccc(Cl)c2)O1)NCCCN1CCOCC1 the results were PGC1a acetyl inh -3.2, DENV2 CPE rescue -0.2, C2C12 statin -26.1, S100A4 inh HTS 1.1 and SIRT5 inh -1.1.
Screening Cc1nnc(-c2ccccc2)c(=O)n1/N=C/c1c(O)ccc2ccccc12 returned PGC1a acetyl inh 64.5* and C2C12 statin 84.1*.
Screening C[C@@H]1CCCCO[C@@H](CN(C)S(=O)(=O)c2cccs2)[C@@H](C)CN([C@@H](C)CO)C(=O)c2cc(NS(=O)(=O)c3cn(C)cn3)ccc2O1 returned PGC1a acetyl inh -2.3, DENV2 CPE rescue -8.6, S100A4 inh HTS -7.4 and SIRT5 inh -3.5.
C[C@H](CO)N1C[C@H](C)[C@@H](CN(C)Cc2ccc(Oc3ccccc3)cc2)Oc2ccc(NS(=O)(=O)c3ccc(Cl)cc3)cc2CC1=O was read as PGC1a acetyl inh 0.8, DENV2 CPE rescue -2.5, C2C12 statin 36.8, S100A4 inh HTS -42.2 and SIRT5 inh 18.9*.
`Cc1noc(C)c1NC(=O)N(C)C[C@@H]1Oc2ccc(NC(=O)NC(C)C)cc2C(=O)N([C@@H](C)CO)C[C@@H]1C` gave PGC1a acetyl inh 3.1, DENV2 CPE rescue 16.5, C2C12 statin 1.2, S100A4 inh HTS -2.4 and SIRT5 inh -3.8.
Screening Cc1cc(C)n(CC(C)NC(=O)CCc2nnc(CCc3ccccc3)o2)n1 (centres undefined) returned PGC1a acetyl inh 3.5, DENV2 CPE rescue 1.2, C2C12 statin -0.6, S100A4 inh HTS -5.7 and SIRT5 inh -5.1.
`COc1ccc(NC(=O)Nc2ccc3c(c2)C(=O)N([C@H](C)CO)C[C@H](C)[C@@H](CN(C)C(=O)Nc2ccccc2)OCCCC[C@H](C)O3)cc1` gave PGC1a acetyl inh -3.8, DENV2 CPE rescue -2.3, C2C12 statin 11.3, S100A4 inh HTS 1.4 and SIRT5 inh 6.7.
`Nc1nc2nn(-c3ccccc3)nc2c(=O)[nH]1` gave PGC1a acetyl inh -1.9, DENV2 CPE rescue -7.5, C2C12 statin -0.7, S100A4 inh HTS -0.6 and SIRT5 inh -3.8.
Screening C[C@H](CO)N1C[C@H](C)[C@@H](CN(C)Cc2ccc(C(=O)O)cc2)OCc2ccccc2-c2c(n(C)c3ccccc23)C1=O returned PGC1a acetyl inh 3.4, DENV2 CPE rescue inconclusive, S100A4 inh HTS 16.1 and SIRT5 inh -5.1.
For Cc1ccc(S(=O)(=O)N(C)C[C@@H]2Oc3ccc(NC(=O)NC(C)C)cc3C(=O)N([C@H](C)CO)C[C@@H]2C)cc1 the results were PGC1a acetyl inh -11.0 and C2C12 statin -23.1.
`CC(C)(C)Cc1c(-c2ccc(Br)cc2)nc2ccc(Br)cn12` gave PGC1a acetyl inh -16.9, DENV2 CPE rescue 101.1*, C2C12 statin 0.5, S100A4 inh HTS 7.5 and SIRT5 inh 4.1.
Screening COc1cc2c(cc1OC)C(c1ccccc1)N(C(=O)CCl)CC2 (centres undefined) returned PGC1a acetyl inh 8.1 and C2C12 statin 168.0*.
`CCCNC(=O)C[C@@H]1C[C@H]2c3cc(NC(=O)CN(C)C)ccc3O[C@H]2[C@@H](CO)O1` gave PGC1a acetyl inh 4.7, DENV2 CPE rescue 64.6* and C2C12 statin -3.4.
